ADAM10 inh = human ADAM10 inhibitors, primary screen, biochemical, QFRET, HTS; Disintegrin and metalloproteinase domain-containing protein 10 (Homo sapiens), O14672; recombinant ADAM10, EDANS/DABCYL FRET peptide cleavage, 3 h; inhibition, % at 7 µM; actives 0.62% (n = 370,000);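 active = inhibition above a per-campaign cutoff equal to the mean of compounds falling between control-based bounds plus 3 SD, cut at about 20% in these data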;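 note: 0% = DMSO wells while the 100% control is not disclosed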
Target sequence (O14672 214-748 limits assumed): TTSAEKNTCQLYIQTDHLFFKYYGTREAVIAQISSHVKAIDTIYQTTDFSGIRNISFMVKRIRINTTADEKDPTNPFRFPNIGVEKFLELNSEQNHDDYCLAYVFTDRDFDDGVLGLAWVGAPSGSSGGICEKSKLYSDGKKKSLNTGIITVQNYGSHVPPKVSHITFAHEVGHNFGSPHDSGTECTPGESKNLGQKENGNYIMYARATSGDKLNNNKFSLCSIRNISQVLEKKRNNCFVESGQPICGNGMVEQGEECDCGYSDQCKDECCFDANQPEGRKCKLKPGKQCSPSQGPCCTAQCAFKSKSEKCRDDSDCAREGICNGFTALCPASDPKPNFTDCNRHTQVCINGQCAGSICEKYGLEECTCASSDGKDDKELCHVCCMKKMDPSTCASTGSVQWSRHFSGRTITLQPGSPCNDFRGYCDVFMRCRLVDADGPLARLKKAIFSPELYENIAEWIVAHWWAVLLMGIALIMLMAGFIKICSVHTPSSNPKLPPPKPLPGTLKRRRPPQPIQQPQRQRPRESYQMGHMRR
CaV13 FRET inh = Primary screen for inhibitors of IQ motif and Ca2+-dependent inactivation inhibitor domain binding in CACNA1D, Förster resonance energy transfer in living cells, …; actives 0.098% (n = 340,000); AID 743397; inhibition, % at 12.3 µM; HEK cells, CFP/YFP FRET ICDI-IQ, plate reader, 10 min; percent FRET-ratio fall versus neutral wells;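 active = mean replicate inhibition of at least 30% and at least 1% of replicates passing that level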;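 note: 0% = median of the neutral control wells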
FAS TE block = FAS thioesterase domain inhibitors, primary screen, biochemical, fluorescence intensity, uHTS; Fatty acid synthase (Homo sapiens), P49327; recombinant FAS-TE, OMFH fluorogenic substrate, fluorescence endpoint; inhibition, % at 15 µM; actives 0.67% (n = 360,000);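 active = compounds whose normalised, plate-corrected inhibition of enzyme fluorescence in the single-dose primary screen is 50% or more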;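 note: 0% = DMSO with enzyme and 100% = substrate without enzyme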
NRP1-CendR mod = modulators of CendR peptide binding to NRP-1, primary screen, biochemical, fluorescence polarization, uHTS; Neuropilin-1 (Homo sapiens), O14786; actives 0.85% (n = 360,000); FAM-RPARPAR peptide binding to NRP-1; inhibition, % at 25 µM;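 active = inhibition or corrected inhibition above about 18%, plus a signal ratio from 0.5 to 1.5, limit read from the data, passing the limit was not always enough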
ADAM17 inh = ADAM17 inhibitors, primary screen, biochemical, QFRET. Disintegrin and metalloproteinase domain-containing protein 17 (Homo sapiens), P78536. recombinant ADAM17, EDANS/DABCYL FRET peptide cleavage. inhibition, % at 6.95 µM. actives 0.83% (n = 370,000);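 active = inhibition above the mean of compounds lying between control limits plus 3 SD, set per campaign, cut at about 8.5% in these data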;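 note: 0% = DMSO-only wells as the low control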
Arrestin-AP2 inh = inhibitors of beta-arrestin/AP2 binding, primary screen, biochemical, GPCR trafficking, flow cytometry; beta-arrestin 1 C-terminal peptide binding to AP2 beta2-adaptin appendage (human); FITC-arrestin peptide / GST-AP2 beads; AP2 beta2 appendage carries R879A mutation; inhibition, % at 10 µM; actives 0.31% (n = 340,000); AID 504490, 2011;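 active = inhibition above a set limit, near 3 SD of compounds lacking own fluorescence, cut at about 54% in these data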;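 note: plate controls were DMSO wells for no effect and 5 µM unlabelled arrestin peptide for full effect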
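System: GST-AP2 R879A glutathione beads. Medium: PBS with 0.05% Tween 20 and 0.1% BSA. Also added: FITC-arrestin peptide, 50 nM. Incubation: 12 min plus 1 h, RT. Measured by: high-throughput flow cytometry of beads, ex 488, em 535 nm. Evaluation: percent drop in bead-associated FITC signal.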
ADAM10 confirm = human ADAM10 inhibitors, confirmation, biochemical, QFRET, triplicate | shares compounds with ADAM10 inh | ADAM10 QFRET peptide cleavage, EDANS fluorescence | inhibition, % at 6.95 µM | actives 1% (n = 2,100);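 active = inhibition above about 20% chosen separately for each screening run, limit read from the data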;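 note: 0% = DMSO wells and 100% = marimastat wells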
ADAM17 counter = ADAM17 inhibitors, counter-screen for ADAM10 exosite inhibitor project, biochemical, QFRET, high throughput. inhibition, % at 6.95 µM. actives 0.5% (n = 2,100). ADAM17 QFRET peptide cleavage, EDANS fluorescence. shares compounds with ADAM10 inh;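 active = mean triplicate inhibition above the solvent-only control wells' mean plus 3 SD, cut at about 12% in these data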;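 note: 0% = DMSO wells and 100% = marimastat wells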
ADAM10 ctr = ADAM10 inhibitors, counter-screen for ADAM17 exosite inhibitor project, biochemical, FRET, human ADAM10. shares compounds with ADAM17 inh. recombinant ADAM10, EDANS/DABCYL FRET peptide cleavage, 3 h. inhibition, % at 6.95 µM. actives 47% (n = 2,900). AID 743256, 2014;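 active = mean inhibition over the triplicate runs exceeds the activity threshold set in the earlier primary screen, cut at about 20% in these data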;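 note: 0% = DMSO wells and 100% = marimastat wells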
ADAM17 confirm = ADAM17 inhibitors, hit retest, confirmation, biochemical, QFRET peptide cleavage | shares compounds with ADAM17 inh | recombinant ADAM17, EDANS/DABCYL QFRET peptide cleavage | inhibition, % at 6.95 µM | actives 65% (n = 2,900) | AID 743257, 2014;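 active = mean inhibition across replicates above the hit cutoff set in the primary screen, cut at about 8.5% in these data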;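 note: 0% = DMSO wells and 100% = marimastat wells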
* hit, by the source's call; . = no result given. Compounds with a hit are over-represented: about 2.9% of the library has one in this group of screens.

SMILES | ADAM10 inh | CaV13 FRET inh | FAS TE block | NRP1-CendR mod | ADAM17 inh | Arrestin-AP2 inh | ADAM10 confirm | ADAM17 counter | ADAM10 ctr | ADAM17 confirm
Cn1c(SCc2cccc([N+](=O)[O-])c2)nc2ccccc2c1=O | 4.4 | -5.4 | 42.6 | 5.4 | 0.5 | -3.7 | . | . | . | .
Cc1ccc(Sc2ccc(/C=N/O)cc2[N+](=O)[O-])cc1 | 26.7* | . | -17.2 | -2.9 | 9.7* | 0.3 | 6.2 | 2.9 | 27.2* | 14.8*
CN(Cc1ccco1)C(=O)CN1C(=O)NC(c2ccccc2)(c2ccccc2)C1=O | -7.0 | -4.2 | -3.6 | -18.2 | -1.3 | -4.0 | . | . | . | .
NC(=O)[C@@H]1CC2(CC(c3cccc(NC(=O)CC(c4ccccc4)c4ccccc4)c3)=NO2)CN1C(=O)c1ccc(Cl)cc1 (some centres undefined) | 23.4* | -9.7 | 32.7 | -2.2 | 10.8* | . | 13.8 | 3.8 | 44.5* | 20.9*
Cc1cc(C(=O)O)c(C)o1 | -2.7 | . | . | . | 1.2 | . | . | . | . | .
O=C(Nc1cccc(S(=O)(=O)Nc2ccc(Cl)cc2)c1)c1cc2c(s1)CCCC2 | 26.6* | -5.9 | 31.1 | -22.4 | 15.4* | -10.8 | 14.0 | 4.4 | 45.3* | 27.1*
Cc1nc2ccc(S(=O)(=O)NCC(=O)NCc3ccc(F)cc3)cc2s1 | -10.0 | . | . | . | -1.1 | . | . | . | . | .
Cc1ccc(NS(=O)(=O)c2cc(C(=O)NCCSc3ccc(C)cc3)ccc2C)cc1 | 23.2* | -4.9 | 31.6 | -2.2 | 11.6* | -6.1 | 7.1 | 3.0 | 37.7* | 20.3*
C[C@@H]1CN([C@@H](C)CO)C(=O)c2cc(NC(=O)Nc3ccc(F)cc3)ccc2O[C@@H]1CN(C)Cc1ccc(Oc2ccccc2)cc1 | 24.2* | -4.1 | 21.6 | -4.9 | 11.1* | -5.2 | 18.8 | 7.2 | 48.2* | 23.2*
COC(=O)[C@]12C[C@H](CC(=O)NCc3cccc(C(F)(F)F)c3)C(=O)N(Cc3ccccc3)C1=C[C@H](COCc1ccccc1)O[C@@H]2C | 10.9 | . | . | . | 4.0 | . | . | . | . | .
COc1cc(F)ccc1Oc1cccc2c1S(=O)(=O)N(C1CC1)C[C@@H](COCc1ccccc1)O2 | 28.7* | -10.0 | . | . | 10.6* | . | 3.8 | 1.1 | 27.1* | 17.4*
CC(C)C[C@H](NC(=O)c1[nH]cnc1C(=O)N[C@@H](C)C(=O)OC(C)(C)C)C(=O)OC(C)(C)C | 39.8* | -8.2 | 7.3 | -9.6 | 25.0* | -2.2 | 5.8 | 0.6 | 33.0* | 18.7*
Cc1ccc(C(=O)CSc2nn3c(=O)c(C(C)(C)C)nnc3s2)cc1 | 0.3 | . | -8.4 | 2.0 | -2.9 | -2.9 | . | . | . | .
C[C@H](O)[C@@H]1CN2CCc3ccc(N4CCOCC4)cc3[C@@H]2C[C@@H]1N(C)C(=O)c1ccccc1F | -16.8 | . | . | . | -6.3 | . | . | . | . | .
